From ChEMBL document CHEMBL3271979, “Inhibition of solid tumors by nitrosoureas. 1. Lewis lung carcinoma” (1977)
Calls of active or inactive are those of the source. The rule behind the calls is not given here.

Tests used:
[1] = Antitumor activity against mouse early Lewis lung carcinoma allografted in BDF1 mouse assessed as increase in host life span at 20 mg/kg, ip administered as single dose on 1 or 2 days post-tumor implantation; format: functional; details: route intraperitoneal
Outline: (§1)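 BDF1 mice (C57Blk/6 × DBA/2) implanted sc by trocar with ~40 mg Lewis lung tumor fragments from bacteriologically sterile donor tumors. Single ip dose on day 1 or 2, as a solution or suspension in water (CMC or gum acacia) or saline (HPC or Tween 80). Read-out is […]. Same-dose toxicity controls were run in nontumor-bearing mice.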

[2] = Antitumor activity against mouse early Lewis lung carcinoma allografted in BDF1 mouse assessed as increase in host life span at 30 mg/kg, ip administered as single dose on 1 or 2 days post-tumor implantation; format: functional; details: route intraperitoneal; outline: as §1
[3] = Antitumor activity against mouse early Lewis lung carcinoma allografted in BDF1 mouse assessed as time delay in tumor growth at 20 mg/kg, ip administered as single dose on 1 or 2 days post-tumor implantation; format: functional; details: route intraperitoneal
Outline: (§2)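 BDF1 mice (C57Blk/6 × DBA/2) implanted sc by trocar with ~40 mg Lewis lung tumor fragments from bacteriologically sterile donors. A single ip dose was given on day 1 or 2, as a solution or suspension in water or saline with suspending agent, at ≤0.5 ml. Tumors were measured by caliper at least twice weekly, with weight = ab²/2. Delay was taken as the days for the tumor to reach 1 g.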

[4] = Antitumor activity against mouse early Lewis lung carcinoma allografted in BDF1 mouse assessed as time delay in tumor growth at 30 mg/kg, ip administered as single dose on 1 or 2 days post-tumor implantation; format: functional; details: route intraperitoneal; outline: as §2
[5] = Antitumor activity against mouse early Lewis lung carcinoma allografted in ip dosed BDF1 mouse assessed as disease cure administered as single dose on 1 or 2 days post-tumor implantation measured for 80 days post-drug treatment; format: functional
Outline: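 BDF1 mice implanted sc by trocar with ~40 mg Lewis lung fragments from sterile donor tumors. A single ip dose was given on day 1 or 2 after implant, in water or saline vehicle. Cures were scored in animals observed for at least 80 days after treatment. Drug-toxicity controls were matched non-tumor-bearing mice monitored for body weight and deaths.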

[6] = Ratio of ED50 for antitumor activity against mouse L1210 cells allografted in ip dosed mouse to LD10 for mouse
[7] = system: Mus musculus; assay: Antitumor activity against mouse advanced Lewis lung carcinoma allografted in ip dosed BDF1 mouse assessed as complete regression of established tumor administered as single dose on day 6 or 7 post-tumor implantation; format: functional, organism-based
Outline: (§3)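 BDF1 mice (C57Blk/6 × DBA/2) implanted sc by trocar with Lewis lung tumor fragments of about 40 mg, taken only from bacteriologically sterile donor tumors. Mice bearing tumors of about 400 mg (day 6-7) were selected. Each received a single ip dose on day 7, at or below the LD10 in normal mice. Groups were of 10 mice. Tumor weight was taken from calipers as w = ab²/2, measured at least twice weekly. Matched non-tumor mice served as toxicity controls.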

[8] = Antitumor activity against mouse advanced Lewis lung carcinoma allografted in ip dosed BDF1 mouse assessed as increase in host lifespan administered as single dose on day 6 or 7 post-tumor implantation; format: functional
Outline: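 Advanced Lewis lung model: about 40 mg fragments implanted sc by trocar into BDF1 mice, and mice with tumors of about 400 mg (day 6-7) selected. Tumor weight from calipers, w = ab²/2. Agent given as one ip dose in distilled water or physiological saline. Nontumor-bearing mice received matching doses as toxicity controls.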

[9] = Antitumor activity against mouse early Lewis lung carcinoma allografted in BDF1 mouse assessed as increase in host life span at 26 mg/kg, ip administered as single dose on 1 or 2 days post-tumor implantation; format: functional; details: route intraperitoneal; outline: as §1
[10] = Antitumor activity against mouse early Lewis lung carcinoma allografted in BDF1 mouse assessed as increase in host life span at 34 mg/kg, ip administered as single dose on 1 or 2 days post-tumor implantation; format: functional; details: route intraperitoneal; outline: as §1
[11] = Antitumor activity against mouse advanced Lewis lung carcinoma allografted in BDF1 mouse assessed as increase in host life span at 26 mg/kg, ip administered as single dose on 7th day post-tumor implantation; format: functional; details: route intraperitoneal
Outline: (§4)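 BDF1 mice (C57Blk/6 × DBA/2) implanted sc by trocar with about 40 mg Lewis lung tumor fragments from bacteriologically sterile donors. Advanced-disease groups held tumors of about 400 mg by day 6-7, sized by caliper (w = ab²/2). Single ip injection on day 7, in water or saline vehicle, at or below the LD10 in normal mice. Tumors measured at least twice weekly.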

[12] = Antitumor activity against mouse early Lewis lung carcinoma allografted in BDF1 mouse assessed as time delay in tumor growth at 26 mg/kg, ip administered as single dose on 1 or 2 days post-tumor implantation; format: functional; details: route intraperitoneal; outline: as §2
[13] = Antitumor activity against mouse early Lewis lung carcinoma allografted in BDF1 mouse assessed as time delay in tumor growth at 34 mg/kg, ip administered as single dose on 1 or 2 days post-tumor implantation; format: functional; details: route intraperitoneal; outline: as §2
[14] = system: Mus musculus; assay: Antitumor activity against mouse advanced Lewis lung carcinoma allografted in ip dosed BDF1 mouse assessed as disease cure administered as single dose on day 6 or 7 post-tumor implantation; format: functional, organism-based; outline: as §3
[15] = Antitumor activity against mouse early Lewis lung carcinoma allografted in BDF1 mouse assessed as increase in host life span at 32 mg/kg, ip administered as single dose on 1 or 2 days post-tumor implantation; format: functional; details: route intraperitoneal; outline: as §1
[16] = Antitumor activity against mouse early Lewis lung carcinoma allografted in BDF1 mouse assessed as increase in host life span at 21 mg/kg, ip administered as single dose on 1 or 2 days post-tumor implantation; format: functional; details: route intraperitoneal; outline: as §1
[17] = Antitumor activity against mouse early Lewis lung carcinoma allografted in BDF1 mouse assessed as time delay in tumor growth at 32 mg/kg, ip administered as single dose on 1 or 2 days post-tumor implantation; format: functional; details: route intraperitoneal; outline: as §2
[18] = Antitumor activity against mouse early Lewis lung carcinoma allografted in BDF1 mouse assessed as time delay in tumor growth at 21 mg/kg, ip administered as single dose on 1 or 2 days post-tumor implantation; format: functional; details: route intraperitoneal; outline: as §2
[19] = system: Mus musculus; assay: Antitumor activity against mouse advanced Lewis lung carcinoma allografted in BDF1 mouse assessed as disease cure at 33 mg/kg, ip administered as single dose on 7th day post-tumor implantation measured for 80 days post-drug treatment; format: functional, organism-based; parameters: dose 33 mg/kg; outline: as §3
[20] = Antitumor activity against mouse advanced Lewis lung carcinoma allografted in BDF1 mouse assessed as increase in host life span at 33 mg/kg, ip administered as single dose on 7th day post-tumor implantation; format: functional; details: route intraperitoneal; outline: as §4
[21] = Antitumor activity against mouse early Lewis lung carcinoma allografted in BDF1 mouse assessed as increase in host life span at 15 mg/kg, ip administered as single dose on 1 or 2 days post-tumor implantation; format: functional; details: route intraperitoneal; outline: as §1
[22] = Antitumor activity against mouse early Lewis lung carcinoma allografted in BDF1 mouse assessed as increase in host life span at 10 mg/kg, ip administered as single dose on 1 or 2 days post-tumor implantation; format: functional; details: route intraperitoneal
Outline: (§5)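 Early disease: BDF1 mice carrying sc trocar implants of about 40 mg Lewis lung fragments. One ip dose given on day 1 or 2 after implant, in distilled water or saline, at ≤0.5 ml. Endpoints were % increase in life-span of dying animals and delay in days for the primary tumor to reach 1 g. Untreated controls served as reference.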

[23] = Antitumor activity against mouse early Lewis lung carcinoma allografted in BDF1 mouse assessed as time delay in tumor growth at 15 mg/kg, ip administered as single dose on 1 or 2 days post-tumor implantation; format: functional; details: route intraperitoneal; outline: as §2
[24] = system: Mus musculus; assay: Antitumor activity against mouse advanced Lewis lung carcinoma allografted in BDF1 mouse assessed as disease cure at 22 mg/kg, ip administered as single dose on 7th day post-tumor implantation measured for 80 days post-drug treatment; format: functional, organism-based; parameters: dose 22 mg/kg; outline: as §3
[25] = Antitumor activity against mouse advanced Lewis lung carcinoma allografted in BDF1 mouse assessed as increase in host life span at 22 mg/kg, ip administered as single dose on 7th day post-tumor implantation; format: functional; details: route intraperitoneal; outline: as §4
[26] = Antitumor activity against mouse early Lewis lung carcinoma allografted in BDF1 mouse assessed as time delay in tumor growth at 10 mg/kg, ip administered as single dose on 1 or 2 days post-tumor implantation; format: functional; details: route intraperitoneal
Outline: (§6)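 Sc trocar implants of about 40 mg Lewis lung fragments in BDF1 mice. A single ip injection was given on day 1 or 2, in water or physiological saline, at ≤0.5 ml. Tumor size came from caliper length and width as w = ab²/2, measured at least twice weekly. Growth delay is the extra days taken to reach 1 g, compared with untreated controls.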

[27] = Antitumor activity against mouse early Lewis lung carcinoma allografted in BDF1 mouse assessed as increase in host life span at 17 mg/kg, ip administered as single dose on 1 or 2 days post-tumor implantation; format: functional; details: route intraperitoneal; outline: as §1
[28] = Antitumor activity against mouse early Lewis lung carcinoma allografted in BDF1 mouse assessed as increase in host life span at 11 mg/kg, ip administered as single dose on 1 or 2 days post-tumor implantation; format: functional; details: route intraperitoneal; outline: as §5
[29] = Antitumor activity against mouse early Lewis lung carcinoma allografted in BDF1 mouse assessed as time delay in tumor growth at 17 mg/kg, ip administered as single dose on 1 or 2 days post-tumor implantation; format: functional; details: route intraperitoneal; outline: as §2
[30] = Antitumor activity against mouse early Lewis lung carcinoma allografted in BDF1 mouse assessed as time delay in tumor growth at 11 mg/kg, ip administered as single dose on 1 or 2 days post-tumor implantation; format: functional; details: route intraperitoneal; outline: as §6
[31] = system: Mus musculus; assay: Antitumor activity against mouse advanced Lewis lung carcinoma allografted in BDF1 mouse assessed as disease cure at 15 mg/kg, ip administered as single dose on 7th day post-tumor implantation measured for 80 days post-drug treatment; format: functional, organism-based; parameters: dose 15 mg/kg; outline: as §3
[32] = Antitumor activity against mouse advanced Lewis lung carcinoma allografted in BDF1 mouse assessed as increase in host life span at 15 mg/kg, ip administered as single dose on 7th day post-tumor implantation; format: functional; details: route intraperitoneal; outline: as §4
[33] = Antitumor activity against mouse early Lewis lung carcinoma allografted in BDF1 mouse assessed as increase in host life span at 148 mg/kg, ip administered as single dose on 1 or 2 days post-tumor implantation; format: functional; details: route intraperitoneal; outline: as §1
[34] = Antitumor activity against mouse early Lewis lung carcinoma allografted in BDF1 mouse assessed as increase in host life span at 99 mg/kg, ip administered as single dose on 1 or 2 days post-tumor implantation; format: functional; details: route intraperitoneal; outline: as §1
[35] = Antitumor activity against mouse early Lewis lung carcinoma allografted in BDF1 mouse assessed as time delay in tumor growth at 148 mg/kg, ip administered as single dose on 1 or 2 days post-tumor implantation; format: functional; details: route intraperitoneal; outline: as §2
[36] = Antitumor activity against mouse early Lewis lung carcinoma allografted in BDF1 mouse assessed as time delay in tumor growth at 99 mg/kg, ip administered as single dose on 1 or 2 days post-tumor implantation; format: functional; details: route intraperitoneal; outline: as §2
[37] = system: Mus musculus; assay: Antitumor activity against mouse advanced Lewis lung carcinoma allografted in BDF1 mouse assessed as disease cure at 44 mg/kg, ip administered as single dose on 7th day post-tumor implantation measured for 80 days post-drug treatment; format: functional, organism-based; parameters: dose 44 mg/kg; outline: as §3
[38] = Antitumor activity against mouse advanced Lewis lung carcinoma allografted in BDF1 mouse assessed as increase in host life span at 44 mg/kg, ip administered as single dose on 7th day post-tumor implantation; format: functional; details: route intraperitoneal; outline: as §4

C[C@H]1SC[C@@H](NC(=O)N(CCCl)N=O)CS1
ILS at 20 mg/kg [1]: 0% | ILS at 30 mg/kg [2]: 42% | Time [3]: 8.1 days | Time [4]: 18 days | Activity [5]: 10% | Ratio [6]: 0.4 | inhibition [7]: inactive | ILS [8]: <25%

O=NN(CCCl)C(=O)N[C@H]1CC[C@H](CC(=O)O)CC1
ILS at 26 mg/kg [9]: 34% | ILS at 34 mg/kg [10]: 23% | ILS at 26 mg/kg [11]: 24% | Time [12]: 10 days | Time [13]: 11 days | Activity [5]: >50% | Ratio [6]: 0.3 | inhibition [7]: inactive | Activity [14]: inactive | ILS [8]: >25%

O=NN(CCF)C(=O)NC1CCS(=O)(=O)CC1
ILS at 32 mg/kg [15]: 0% | ILS at 21 mg/kg [16]: 18% | Time [17]: 15 days | Time [18]: 8.3 days | Activity [19]: inactive | ILS at 33 mg/kg [20]: 0% | Activity [5]: 10% | Ratio [6]: 0.3 | inhibition [7]: inactive | Activity [14]: inactive | ILS [8]: >25%

O=NN(CCCl)C(=O)NC1CSCSC1
ILS at 15 mg/kg [21]: 42% | ILS at 10 mg/kg [22]: 24% | Time [23]: 4.5 days | Activity [24]: inactive | ILS at 22 mg/kg [25]: 36% | Time [26]: 3.5 days | Activity [5]: 10% | Ratio [6]: 0.3 | inhibition [7]: Active | Activity [14]: inactive

O=NN(CCCl)C(=O)NC1CCC(=O)NC1=O (stereo not given)
ILS at 17 mg/kg [27]: 28% | ILS at 11 mg/kg [28]: 32% | Time [29]: 3.8 days | Time [30]: 1.4 days | Activity [31]: inactive | ILS at 15 mg/kg [32]: 49% | Activity [5]: 10% | Ratio [6]: 0.4 | inhibition [7]: Active | Activity [14]: inactive | ILS [8]: >25%

C[C@H]1CC[C@H](NC(=O)N(CCF)N=O)CC1
ILS at 148 mg/kg [33]: 0% | ILS at 99 mg/kg [34]: 34% | Time [35]: 1.4 days | Time [36]: 2.6 days | Activity [37]: inactive | ILS at 44 mg/kg [38]: 94% | Activity [5]: 10% | Ratio [6]: 0.6 | inhibition [7]: Active | Activity [14]: inactive
